ChEMBL document CHEMBL1128288, “7-Azetidinylquinolones as antibacterial agents. 3. Synthesis, properties and structure-activity relationships of the stereoisomers containing a 7-(3-amino-2-methyl-1-azetidinyl) moiety” (J Med Chem, 1995)
Values after ≈ are worked out from the molar mass of the structure shown.

Experiments:
Klebsiella pneumoniae = experiment: In vitro antibacterial activity measured as minimum inhibitory concentration was evaluated on klebsiella pneumoniae ATCC 10031 (Kp).; format: functional; conditions: Klebsiella pneumoniae, ATCC 10031; read-out: MIC
Method in brief: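 Serial 2-fold agar dilution in Mueller Hinton medium, run side by side with reference quinolones.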

Morganella morganii = experiment: In vitro antibacterial activity measured as minimum inhibitory concentration was evaluated on morganella morganii ATCC 8019 (Mm).; format: functional; conditions: Morganella morganii, ATCC 8019; read-out: MIC
Method in brief: (§1)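 Serial 2-fold agar dilution in Mueller Hinton medium, run side by side with reference quinolones. Inoculum 10^5 cfu/mL; compound range 0.007–16 µg/mL.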

[1] = tested on: Staphylococcus epidermidis; experiment: In vitro antibacterial activity measured as minimum inhibitory concentration was evaluated on Staphylococcus epidermidis ATCC 155-1 (Se).; format: functional; conditions: Staphylococcus epidermidis, ATCC 155-1; read-out: MIC; method in brief: as §1
Proteus vulgaris = experiment: In vitro antibacterial activity measured as minimum inhibitory concentration was evaluated on proteus vulgaris ATCC 8427 (Pv).; format: functional; conditions: Proteus vulgaris, ATCC 8427; read-out: MIC; method in brief: as §1
Enterococcus faecalis = experiment: In vitro antibacterial activity measured as minimum inhibitory concentration was evaluated on Streptococcus faecalis ATCC 10541 (Sf).; format: functional; conditions: Enterococcus faecalis, ATCC 10541; read-out: MIC; method in brief: as §1
Bacillus subtilis = experiment: In vitro antibacterial activity measured as minimum inhibitory concentration was evaluated on Bacillus subtilis ATCC 6633(Bs).; format: functional; conditions: Bacillus subtilis, ATCC 6633; read-out: MIC; method in brief: as §1
Bacillus cereus = experiment: In vitro antibacterial activity measured as minimum inhibitory concentration was evaluated on Bacillus cereus ATCC 11778 (Bc).; format: functional; conditions: Bacillus cereus, ATCC 11778; read-out: MIC; method in brief: as §1
Pseudomonas aeruginosa [2] = experiment: In vitro antibacterial activity measured as minimum inhibitory concentration was evaluated on Pseudomonas aeruginosa ATCC 10145 (Pa).; format: functional; conditions: Pseudomonas aeruginosa, ATCC 10145; read-out: MIC; method in brief: as §1
Staphylococcus aureus [3] = experiment: In vitro antibacterial activity measured as minimum inhibitory concentration was evaluated on Staphylococcus aureus ATCC 25178 (Sa).; format: functional; conditions: Staphylococcus aureus, ATCC 25178; read-out: MIC; method in brief: as §1
[4] = mouse, in vivo, po, 50 mg/kg
Enterobacter cloacae = experiment: In vitro antibacterial activity measured as minimum inhibitory concentration, was evaluated on Enterobacter cloacae ATCC 23355 (Ecl).; format: functional; conditions: Enterobacter cloacae, ATCC 23355; read-out: MIC
Escherichia coli [5] = experiment: In vitro antibacterial activity measured as minimum inhibitory concentration, was evaluated on Escherichia coli ATCC 23559(Ec).; format: functional; conditions: Escherichia coli, ATCC 23559; read-out: MIC; method in brief: as §1
Escherichia coli [6] = experiment: In vivo efficacy as ED50 against Escherichia coli HM-42 by oral administration in mice.; format: functional; conditions: Escherichia coli, po; read-out: ED50
Method in brief: (§2)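 Mice, 4 groups of 10, infected intraperitoneally with slightly more than the LD100 of the organism. A single oral dose was given immediately after infection, with four doses (one per group) chosen from in vitro activity. Survival was scored after one week. ED50 (total dose, mg/kg, protecting 50%) was interpolated among group survival rates.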

Staphylococcus aureus [7] = experiment: In vivo efficacy as ED50 against Staphylococcus aureus HS-93 by oral administration in mice.; format: functional; conditions: Staphylococcus aureus, po; read-out: ED50; method in brief: as §2
Pseudomonas aeruginosa [8] = experiment: In vivo efficacy as ED50 against Pseudomonas aeruginosa HS-116 by oral administration in mice.; format: functional; conditions: Pseudomonas aeruginosa, po; read-out: ED50; method in brief: as §2

CCn1cc(C(=O)O)c(=O)c2c(N)c(F)c(N3C[C@H](N)[C@H]3C)c(F)c21
MIC (Klebsiella pneumoniae): 0.25 µg/mL (≈ 0.71 µM) | MIC (Morganella morganii): 0.06 µg/mL (≈ 0.17 µM) | MIC [1]: 0.25 µg/mL (≈ 0.71 µM) | MIC (Proteus vulgaris): 0.25 µg/mL (≈ 0.71 µM) | MIC (Enterococcus faecalis): 0.25 µg/mL (≈ 0.71 µM) | MIC (Bacillus subtilis): 0.06 µg/mL (≈ 0.17 µM) | MIC (Bacillus cereus): 0.25 µg/mL (≈ 0.71 µM) | MIC (Pseudomonas aeruginosa [2]): 0.5 µg/mL (≈ 1.42 µM) | MIC (Staphylococcus aureus [3]): 0.12 µg/mL (≈ 0.341 µM) | AUC [4]: 12500 ng·h/mL | MIC (Enterobacter cloacae): 0.06 µg/mL (≈ 0.17 µM) | MIC (Escherichia coli [5]): 0.25 µg/mL (≈ 0.71 µM)

C[C@@H]1[C@@H](N)CN1c1cc2c(cc1F)c(=O)c(C(=O)O)cn2-c1ccc(F)cc1F
ED50 (Escherichia coli [6]): 10 mg/kg | MIC (Klebsiella pneumoniae): 0.25 µg/mL (≈ 0.62 µM) | MIC (Morganella morganii): 1 µg/mL (≈ 2.48 µM) | MIC [1]: 0.25 µg/mL (≈ 0.62 µM) | MIC (Proteus vulgaris): 2 µg/mL (≈ 4.96 µM) | MIC (Enterococcus faecalis): 4 µg/mL (≈ 9.92 µM) | MIC (Bacillus subtilis): 0.25 µg/mL (≈ 0.62 µM) | ED50 (Staphylococcus aureus [7]): 16.1 mg/kg | ED50 (Pseudomonas aeruginosa [8]): 90 mg/kg | MIC (Bacillus cereus): 0.5 µg/mL (≈ 1.24 µM) | MIC (Pseudomonas aeruginosa [2]): 8 µg/mL (≈ 19.8 µM) | MIC (Staphylococcus aureus [3]): 0.25 µg/mL (≈ 0.62 µM) | AUC [4]: 35900 ng·h/mL | MIC (Enterobacter cloacae): 1 µg/mL (≈ 2.48 µM) | MIC (Escherichia coli [5]): 0.5 µg/mL (≈ 1.24 µM)

C[C@H]1COc2c(N3CC(C)(N)C3)c(F)cc3c(=O)c(C(=O)O)cn1c23
ED50 (Escherichia coli [6]): 6.7 mg/kg | MIC (Klebsiella pneumoniae): 0.015 µg/mL (≈ 0.0432 µM) | MIC (Morganella morganii): 0.015 µg/mL (≈ 0.0432 µM) | MIC [1]: 0.12 µg/mL (≈ 0.345 µM) | MIC (Proteus vulgaris): 0.25 µg/mL (≈ 0.72 µM) | MIC (Enterococcus faecalis): 0.5 µg/mL (≈ 1.44 µM) | MIC (Bacillus subtilis): 0.015 µg/mL (≈ 0.0432 µM) | ED50 (Staphylococcus aureus [7]): 19.1 mg/kg | ED50 (Pseudomonas aeruginosa [8]): 121 mg/kg | MIC (Bacillus cereus): 0.25 µg/mL (≈ 0.72 µM) | MIC (Pseudomonas aeruginosa [2]): 0.5 µg/mL (≈ 1.44 µM) | MIC (Staphylococcus aureus [3]): 0.25 µg/mL (≈ 0.72 µM) | AUC [4]: 8500 ng·h/mL | MIC (Enterobacter cloacae): 0.015 µg/mL (≈ 0.0432 µM) | MIC (Escherichia coli [5]): 0.015 µg/mL (≈ 0.0432 µM)

C[C@@H]1[C@@H](N)CN1c1nc2c(cc1F)c(=O)c(C(=O)O)cn2C1CC1
MIC (Klebsiella pneumoniae): 0.06 µg/mL (≈ 0.181 µM) | MIC (Morganella morganii): 0.25 µg/mL (≈ 0.752 µM) | MIC [1]: 0.25 µg/mL (≈ 0.752 µM) | MIC (Proteus vulgaris): 0.5 µg/mL (≈ 1.5 µM) | MIC (Enterococcus faecalis): 2 µg/mL (≈ 6.02 µM) | MIC (Bacillus subtilis): 0.06 µg/mL (≈ 0.181 µM) | MIC (Bacillus cereus): 0.25 µg/mL (≈ 0.752 µM) | MIC (Pseudomonas aeruginosa [2]): 2 µg/mL (≈ 6.02 µM) | MIC (Staphylococcus aureus [3]): 0.5 µg/mL (≈ 1.5 µM) | AUC [4]: 22300 ng·h/mL | MIC (Enterobacter cloacae): 0.12 µg/mL (≈ 0.361 µM) | MIC (Escherichia coli [5]): 0.12 µg/mL (≈ 0.361 µM)

C[C@@H]1[C@@H](N)CN1c1c(F)c(N)c2c(=O)c(C(=O)O)cn(C3CC3)c2c1F
ED50 (Escherichia coli [6]): 4.1 mg/kg | MIC (Klebsiella pneumoniae): 0.015 µg/mL (≈ 0.0412 µM) | MIC (Morganella morganii): 0.015 µg/mL (≈ 0.0412 µM) | MIC [1]: 0.015 µg/mL (≈ 0.0412 µM) | MIC (Proteus vulgaris): 0.06 µg/mL (≈ 0.165 µM) | MIC (Enterococcus faecalis): 0.12 µg/mL (≈ 0.329 µM) | MIC (Bacillus subtilis): 0.015 µg/mL (≈ 0.0412 µM) | ED50 (Staphylococcus aureus [7]): 11.4 mg/kg | ED50 (Pseudomonas aeruginosa [8]): 96 mg/kg | MIC (Bacillus cereus): 0.015 µg/mL (≈ 0.0412 µM) | MIC (Pseudomonas aeruginosa [2]): 0.12 µg/mL (≈ 0.329 µM) | MIC (Staphylococcus aureus [3]): 0.015 µg/mL (≈ 0.0412 µM) | AUC [4]: 11400 ng·h/mL | MIC (Enterobacter cloacae): 0.015 µg/mL (≈ 0.0412 µM) | MIC (Escherichia coli [5]): 0.015 µg/mL (≈ 0.0412 µM)

CCn1cc(C(=O)O)c(=O)c2cc(F)c(N3C[C@H](N)[C@H]3C)c(F)c21
ED50 (Escherichia coli [6]): 3.9 mg/kg | MIC (Klebsiella pneumoniae): 0.06 µg/mL (≈ 0.178 µM) | MIC (Morganella morganii): 0.12 µg/mL (≈ 0.356 µM) | MIC [1]: 0.25 µg/mL (≈ 0.741 µM) | MIC (Proteus vulgaris): 0.5 µg/mL (≈ 1.48 µM) | MIC (Enterococcus faecalis): 2 µg/mL (≈ 5.93 µM) | MIC (Bacillus subtilis): 0.12 µg/mL (≈ 0.356 µM) | ED50 (Staphylococcus aureus [7]): 5.9 mg/kg | ED50 (Pseudomonas aeruginosa [8]): 60 mg/kg | MIC (Bacillus cereus): 0.25 µg/mL (≈ 0.741 µM) | MIC (Pseudomonas aeruginosa [2]): 2 µg/mL (≈ 5.93 µM) | MIC (Staphylococcus aureus [3]): 0.25 µg/mL (≈ 0.741 µM) | AUC [4]: 21000 ng·h/mL | MIC (Enterobacter cloacae): 0.12 µg/mL (≈ 0.356 µM) | MIC (Escherichia coli [5]): 0.12 µg/mL (≈ 0.356 µM)

C[C@@H]1[C@@H](N)CN1c1cc2c(cc1F)c(=O)c(C(=O)O)cn2C1CC1
MIC (Klebsiella pneumoniae): 0.25 µg/mL (≈ 0.754 µM) | MIC (Morganella morganii): 0.5 µg/mL (≈ 1.51 µM) | MIC [1]: 1 µg/mL (≈ 3.02 µM) | MIC (Proteus vulgaris): 1 µg/mL (≈ 3.02 µM) | MIC (Enterococcus faecalis): 2 µg/mL (≈ 6.04 µM) | MIC (Bacillus subtilis): 0.25 µg/mL (≈ 0.754 µM) | MIC (Bacillus cereus): 1 µg/mL (≈ 3.02 µM) | MIC (Pseudomonas aeruginosa [2]): 4 µg/mL (≈ 12.1 µM) | MIC (Staphylococcus aureus [3]): 1 µg/mL (≈ 3.02 µM) | AUC [4]: 2200 ng·h/mL | MIC (Enterobacter cloacae): 0.25 µg/mL (≈ 0.754 µM) | MIC (Escherichia coli [5]): 0.25 µg/mL (≈ 0.754 µM)

C[C@@H]1[C@@H](N)CN1c1c(F)cc2c(=O)c(C(=O)O)cn(-c3ccc(F)cc3)c2c1F
ED50 (Escherichia coli [6]): 2.1 mg/kg | MIC (Klebsiella pneumoniae): 0.015 µg/mL (≈ 0.0372 µM) | MIC (Morganella morganii): 0.12 µg/mL (≈ 0.298 µM) | MIC [1]: 0.25 µg/mL (≈ 0.62 µM) | MIC (Proteus vulgaris): 0.25 µg/mL (≈ 0.62 µM) | MIC (Enterococcus faecalis): 1 µg/mL (≈ 2.48 µM) | MIC (Bacillus subtilis): 0.06 µg/mL (≈ 0.149 µM) | ED50 (Staphylococcus aureus [7]): 4.8 mg/kg | ED50 (Pseudomonas aeruginosa [8]): 53 mg/kg | MIC (Bacillus cereus): 0.12 µg/mL (≈ 0.298 µM) | MIC (Pseudomonas aeruginosa [2]): 0.5 µg/mL (≈ 1.24 µM) | MIC (Staphylococcus aureus [3]): 0.12 µg/mL (≈ 0.298 µM) | AUC [4]: 40900 ng·h/mL | MIC (Enterobacter cloacae): 0.015 µg/mL (≈ 0.0372 µM) | MIC (Escherichia coli [5]): 0.06 µg/mL (≈ 0.149 µM)

C[C@@H]1[C@@H](N)CN1c1c(F)cc2c(=O)c(C(=O)O)cn3c2c1OC[C@@H]3C
ED50 (Escherichia coli [6]): 50 mg/kg | MIC (Klebsiella pneumoniae): 0.06 µg/mL (≈ 0.173 µM) | MIC (Morganella morganii): 0.12 µg/mL (≈ 0.345 µM) | MIC [1]: 0.25 µg/mL (≈ 0.72 µM) | MIC (Proteus vulgaris): 0.5 µg/mL (≈ 1.44 µM) | MIC (Enterococcus faecalis): 1 µg/mL (≈ 2.88 µM) | MIC (Bacillus subtilis): 0.12 µg/mL (≈ 0.345 µM) | ED50 (Staphylococcus aureus [7]): 46.1 mg/kg | ED50 (Pseudomonas aeruginosa [8]): 53 mg/kg | MIC (Bacillus cereus): 0.5 µg/mL (≈ 1.44 µM) | MIC (Pseudomonas aeruginosa [2]): 4 µg/mL (≈ 11.5 µM) | MIC (Staphylococcus aureus [3]): 0.25 µg/mL (≈ 0.72 µM) | MIC (Enterobacter cloacae): 0.25 µg/mL (≈ 0.72 µM) | MIC (Escherichia coli [5]): 0.25 µg/mL (≈ 0.72 µM)
